Results collected from several papers.
Medium: plasma

Structure (SMILES)	host	route	dose	notes	AUC(0-t)
C[C@@H](Oc1ccc(S(C)(=O)=O)cc1C(=O)N1C[C@@H]2C[C@]2(c2cc(C(F)(F)F)on2)C1)C(F)(F)F	human	oral	10 mg	single dose, fasted	1.61 µM·h
CC(C)n1c(C2CCNCC2)nc2c([N+](=O)[O-])c(Br)c(Br)cc21	human	oral	25 mg	patients	152 ng·h/mL
COc1ccc(-c2c(Nc3ccccn3)[nH]c3c(C4=CCCCC4)c(-c4ccccc4)nn3c2=O)cc1	human	oral	50 mg once daily	multiple doses, steady state, patients	33400 ng·h/mL
COc1ccc2c(c1)CN(C(=O)CCN1CCC(Cc3ccccc3)CC1)CC[S@@+]2[O-]	male human	intravenous	0.4 mg/kg	healthy volunteers	2410 ng·h/mL
CC(=O)N(C)[C@H]1CCN(C(=O)c2cnc3c(c2)C[C@](C)(c2ccc(F)cc2)N3)C1	male human	oral	30 mg	multiple doses, once daily	3.42 µM·h
OC[C@H]1O[C@@H](c2cc(Cc3ccc(C4CC4)cc3)c(Cl)c3c2CCO3)[C@H](O)[C@@H](O)[C@@H]1O	human	oral	0.3 mg	single dose, fed	24.6 ng·h/mL
C=CC(=O)NC1CCN(c2ncc3ncnc(Nc4ccc(Oc5ccc6c(c5)ncn6C)c(C)c4)c3n2)CC1	male human	intravenous	100 µg	healthy volunteers	0.00262 µM·h
CC1(C)CC[C@]2(NC(=O)C(C)(F)F)CC[C@]3(C)[C@H](C(=O)C=C4[C@@]5(C)C=C(C#N)C(=O)C(C)(C)[C@@H]5CC[C@]43C)[C@@H]2C1	human	oral	150 mg	single dose	1730 ng·h/mL
CC(=O)O[C@H]1C(=O)[C@@]2(C)[C@H]([C@H](OC(=O)c3ccccc3)[C@]3(O)C[C@H](OC(=O)[C@H](O)[C@@H](NC(=O)c4ccccc4)c4ccccc4)C(C)=C1C3(C)C)[C@]1(OC(C)=O)CO[C@@H]1C[C@@H]2O	human	intravenous	80 mg/m²	–	3.25 µM·h
